The record followed here is ChEMBL document CHEMBL1124559, “Synthesis and antiviral activity of the enantiomeric forms of carba-5-iodo-2'-deoxyuridine and carba-(E)-5-(2-bromovinyl)-2'-deoxyuridine” (1989).

Values after ≈ are worked out from the molar mass of the structure shown. Some results are limits rather than exact numbers.

What all share (assay type): functional
The species entered for assay [1] is Oryctolagus cuniculus. Nature of the assay: Antiviral activity against KOS strain of herpes simplex virus-1 in primary rabbit kidney cell cultures. The procedure, abridged:
(§1)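 Confluent cell monolayers in microtiter trays infected with 100 CCID50 of virus (1 CCID50 = dose infecting 50% of cultures); after 1 h adsorption, residual virus removed and cultures incubated with varying compound concentrations. Cytopathogenicity scored once complete in untreated infected controls; value is concentration reducing virus-induced cytopathogenicity by 50%, averaged over three to four separate experiments.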

The species named for assay [2] is Oryctolagus cuniculus. Briefly: Antiviral activity against F strain of herpes simplex virus-1 in primary rabbit kidney cell cultures. The procedure, abridged:
as §1

The species named for assay [3] is Oryctolagus cuniculus. Nature of the assay: Antiviral activity against McIntyre strain of herpes simplex virus-1 in primary rabbit kidney cell cultures. The method, boiled down: as §1
The species entered for assay [4] is Oryctolagus cuniculus. Nature of the assay: Antiviral activity against Vaccinia virus in primary rabbit kidney cell cultures. The method, boiled down: as §1
The species named for assay [5] is Oryctolagus cuniculus. Briefly: Antiviral activity against G strain of herpes simplex virus-2 in primary rabbit kidney cell cultures. The method, boiled down: as §1
For assay [6], the species on record is Oryctolagus cuniculus. Nature of the assay: Minimum cytotoxic concentration required to cause a microscopically detectable alteration of rabbit kidney cell morphology. The procedure, abridged:
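Cell cultures exposed to varying compound concentrations; value is concentration required to cause microscopically detectable alteration of cell morphology.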

The species named for assay [7] is Oryctolagus cuniculus. Nature of the assay: Antiviral activity against VMW 1837 strain of thymidine kinase deficient (TK-) herpes simplex virus-1 in primary rabbit kidney cell cultures. The method, boiled down:
as §1

The species named for assay [8] is Oryctolagus cuniculus. Nature of the assay: Antiviral activity against Lyons strain of herpes simplex virus-2 in primary rabbit kidney cell cultures. The method, boiled down:
as §1

The species named for assay [9] is Oryctolagus cuniculus. Nature of the assay: Antiviral activity against Vesicular stomatitis virus in primary rabbit kidney cell cultures. The method, boiled down:
as §1

The species entered for assay [10] is Oryctolagus cuniculus. Nature of the assay: Antiviral activity against B2006 strain of thymidine kinase deficient (TK-) herpes simplex virus-1 in primary rabbit kidney cell cultures. The procedure, abridged:
as §1

The species entered for assay [11] is Oryctolagus cuniculus. Nature of the assay: Antiviral activity against 196 strain of herpes simplex virus-2 in primary rabbit kidney cell cultures. The method, boiled down: as §1
Setting [12] is: Oryctolagus cuniculus, read-out: MIC.

Consider `O=c1[nH]c(=O)n([C@@H]2C[C@H](CO)[C@@H](O)C2)cc1I` (racemic), for which the MIC in the assay listed under Oryctolagus cuniculus [1] stood at 0.1 µg/mL (≈ 0.284 µM); in the assay listed under Oryctolagus cuniculus [2] it was 0.1 µg/mL (≈ 0.284 µM); in the assay filed under Oryctolagus cuniculus [3], 0.1 µg/mL (≈ 0.284 µM); in the assay listed under Oryctolagus cuniculus [4] it was 150 µg/mL (≈ 426 µM); in the assay listed under Oryctolagus cuniculus [5], 20 µg/mL (≈ 56.8 µM).

On to `O=c1[nH]c(=O)n([C@@H]2C[C@H](CO)[C@@H](O)C2)cc1I` (stereo in doubt; (-)), for which the MIC is 1 µg/mL (≈ 2.84 µM) in the assay filed under Oryctolagus cuniculus [1]; 7 µg/mL (≈ 19.9 µM) in the assay filed under Oryctolagus cuniculus [2]; 20 µg/mL (≈ 56.8 µM) in the assay listed under Oryctolagus cuniculus [3]; more than 400 µg/mL in the assay listed under Oryctolagus cuniculus [4]; 70 µg/mL (≈ 199 µM) in the assay listed under Oryctolagus cuniculus [5].

In the assay filed under Oryctolagus cuniculus [6], `O=c1[nH]c(=O)n([C@@H]2C[C@H](CO)[C@@H](O)C2)cc1I` (stereo in doubt; (+)) displayed an MCC of more than 400 µg/mL. Besides, the MIC in the assay listed under Oryctolagus cuniculus [7] was more than 400 µg/mL; in the assay filed under Oryctolagus cuniculus [8], more than 400 µg/mL; in the assay listed under Oryctolagus cuniculus [1], 0.07 µg/mL (≈ 0.199 µM); in the assay filed under Oryctolagus cuniculus [2] it was 0.07 µg/mL (≈ 0.199 µM); in the assay listed under Oryctolagus cuniculus [9] it was more than 400 µg/mL; in the assay listed under Oryctolagus cuniculus [3] it was 0.2 µg/mL (≈ 0.568 µM). Besides, the MIC in the assay listed under Oryctolagus cuniculus [10] was more than 400 µg/mL; in the assay filed under Oryctolagus cuniculus [4] it was 40 µg/mL (≈ 114 µM); in the assay listed under Oryctolagus cuniculus [11], more than 400 µg/mL; in the assay filed under Oryctolagus cuniculus [5], 10 µg/mL (≈ 28.4 µM).

Take `O=c1[nH]c(=O)n([C@H]2C[C@H](O)[C@@H](CO)O2)cc1I` [IDOXURIDINE]: the MCC in the assay filed under Oryctolagus cuniculus [6] was more than 400 µg/mL. Moreover, the MIC in the assay filed under Oryctolagus cuniculus [7] is more than 400 µg/mL; in the assay filed under Oryctolagus cuniculus [8], 1 µg/mL (≈ 2.82 µM); in the assay listed under Oryctolagus cuniculus [1] (setting [12]) it was 0.1 µg/mL (≈ 0.282 µM); in the assay filed under Oryctolagus cuniculus [2] (setting [12]), 0.07 µg/mL (≈ 0.198 µM); in the assay filed under Oryctolagus cuniculus [9] it was more than 400 µg/mL; in the assay listed under Oryctolagus cuniculus [3] (setting [12]) it was 0.1 µg/mL (≈ 0.282 µM). The MIC in the assay filed under Oryctolagus cuniculus [10] was more than 400 µg/mL; in the assay listed under Oryctolagus cuniculus [4] (setting [12]), 0.2 µg/mL (≈ 0.565 µM); in the assay filed under Oryctolagus cuniculus [11], 2 µg/mL (≈ 5.65 µM); in the assay listed under Oryctolagus cuniculus [5] (setting [12]) it was 0.4 µg/mL (≈ 1.13 µM).

Take `O=c1[nH]c(=O)n([C@H]2C[C@H](O)[C@@H](CO)O2)cc1/C=C/Br` [BRIVUDINE]: the MCC in the assay listed under Oryctolagus cuniculus [6] is more than 400 µg/mL. Further, the MIC in the assay listed under Oryctolagus cuniculus [7] is more than 400 µg/mL; in the assay listed under Oryctolagus cuniculus [8], 7 µg/mL (≈ 21 µM); in the assay listed under Oryctolagus cuniculus [1] (setting [12]) it was 0.01 µg/mL (≈ 0.03 µM); in the assay filed under Oryctolagus cuniculus [2] (setting [12]), 0.02 µg/mL (≈ 0.06 µM); in the assay filed under Oryctolagus cuniculus [9] it was more than 400 µg/mL; in the assay listed under Oryctolagus cuniculus [3] (setting [12]) it was 0.025 µg/mL (≈ 0.075 µM). For the same compound, the MIC came out at 150 µg/mL (≈ 450 µM) in the assay listed under Oryctolagus cuniculus [10], 15 µg/mL (≈ 45 µM) in the assay listed under Oryctolagus cuniculus [4] (setting [12]), 70 µg/mL (≈ 210 µM) in the assay listed under Oryctolagus cuniculus [11] and 2 µg/mL (≈ 6 µM) in the assay filed under Oryctolagus cuniculus [5] (setting [12]).
